ChEMBL document CHEMBL1152172, “Synthesis and biological activities of novel nonpeptide angiotensin II receptor antagonists based on benzimidazole derivatives bearing a heterocyclic ring” (Bioorg Med Chem, 2008)
Active and inactive are the calls of the source. The calls are words filed in the database; no cut-off is given here.

Assays:
Canis familiaris [1] = assay: Antihypertensive activity against angiotensin II-induced pressor response in conscious normotensive Beagle dog assessed as rate of change of mean systolic blood pressure at 2.13 mg/kg, po after 1 hr; type: functional, Canis lupus familiaris, Artery
Summary of the method: (§1)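 Conscious normotensive Beagle dogs, 6–7 per group. Baseline BP and heart rate recorded once stable, then test compound given orally at 2.13 mg/kg. BP and heart rate read 1 h after dosing, then AngII 0.45 µg/kg iv, with waveforms recorded 1 min after injection. Values given as rate of change relative to pre-model baseline (100%), with SEM.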

Canis familiaris [2] = assay: Antihypertensive activity against angiotensin II-induced pressor response in conscious normotensive Beagle dog assessed as rate of change of mean arterial blood pressure at 2.13 mg/kg, po after 1 hr; type: functional, Canis lupus familiaris, Artery; summary of the method: as §1
Canis familiaris [3] = assay: Antihypertensive activity against angiotensin II-induced pressor response in conscious normotensive Beagle dog assessed as decrease in basal heart rate at 2.13 mg/kg, po after 1 hr; type: functional, organism-based; set-up: dose 2.13 mg/kg; conditions: Canis lupus familiaris; summary of the method: as §1
Canis familiaris [4] = assay: Antihypertensive activity against angiotensin II-induced pressor response in conscious normotensive Beagle dog assessed as rate of change of mean diastolic blood pressure at 2.13 mg/kg, po after 1 hr; type: functional, Canis lupus familiaris, Artery; summary of the method: as §1

| SMILES | Activity (Canis familiaris [1]) [%] | Activity (Canis familiaris [2]) [%] | Activity (Canis familiaris [3]) | Activity (Canis familiaris [4]) [%] |
| --- | --- | --- | --- | --- |
| CCCc1nc2c(C)cc(-c3nc4ccccc4n3C)cc2n1Cc1ccc(-c2ccccc2-c2ncn[nH]2)cc1 | 103.8 | 103.37 | inactive | 103.14 |
| CCCc1nc2c(C)cc(-c3nc4ccccc4n3C)cc2n1Cc1ccc(-c2ccccc2-c2ncc[nH]2)cc1 | 98.67 | 98.11 | Active | 97.96 |
| CCCc1nc2c(C)cc(-c3nc4ccccc4n3C)cc2n1Cc1ccc(-c2ccccc2C2=NCCN2)cc1 | 96.75 | 97.43 | Active | 95.28 |
| CCCc1nc2c(C)cc(-c3nc4ccccc4n3C)cc2n1Cc1ccc(-c2ccccc2-c2ncc(Cl)[nH]2)cc1 | 95.75 | 95.43 | Active | 95.28 |
| CCCc1nc2c(C)cc(-c3nc4ccccc4n3C)cc2n1Cc1ccc(-c2ccccc2C(=O)O)cc1 | 95.78 | 96.13 | – | 96.15 |
